According to ChEMBL document CHEMBL2417357, “Synthesis and antiprotozoal activities of benzyl phenyl ether diamidine derivatives” (Eur J Med Chem, 2013):
The source made the active and inactive calls. The rule behind the calls is not given here.

How the values were obtained:
[1] = Selectivity index, ratio of IC50 for rat L6 cells to IC50 for Trypanosoma brucei rhodesiense STIB900; type: toxicity, cell-based; details: read-out: Ratio IC50
Outline: (§1)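 SI = IC50 in rat L6 myoblasts / IC50 against the parasite (T. b. rhodesiense STIB900 or P. falciparum K1). Each IC50 is the average of duplicate determinations.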

Plasmodium falciparum = experiment: Antiplasmodial activity against chloroquine-resistant Plasmodium falciparum K1; type: functional, organism-based
Outline: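 Chloroquine-resistant K1 strain tested in vitro. IC50 is the average of duplicate determinations.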

L6 = experiment: Cytotoxicity against rat L6 cells after 72 hrs by Alamar blue assay; type: cell-based; details: L6, 72 h
Outline: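 Rat L6 myoblast cells; cytotoxic IC50 taken as the average of duplicate determinations.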

[2] = system: Trypanosoma brucei rhodesiense; experiment: Antitrypanosomal activity against Trypanosoma brucei rhodesiense STIB900 after 72 hrs by Alamar blue assay; type: functional, organism-based; details: STIB900, 72 h
[3] = Selectivity index, ratio of IC50 for rat L6 cells to IC50 for chloroquine-resistant Plasmodium falciparum K1; type: toxicity, cell-based; details: read-out: Ratio IC50; outline: as §1
[4] = Selectivity index, ratio of IC50 for rat L6 cells to IC50 for amastigotes of Leishmania donovani; type: toxicity, cell-based; details: read-out: Ratio IC50
Outline: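 SI = IC50 in rat L6 myoblasts / IC50 against L. donovani MHOM/SD/62/IS-CL2D axenic amastigotes. The amastigote IC50 is the average of at least two determinations; the L6 IC50 is the average of duplicates.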

[5] = system: Trypanosoma brucei rhodesiense; experiment: Antitrypanosomal activity against Trypanosoma brucei rhodesiense STIB900 infected in NMRI mouse assessed as cured animal at 25 mg/kg, po administered for 4 days; type: functional, organism-based; set-up: dose 25 mg/kg
Outline: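 Acute model in female NMRI mice infected with T. b. rhodesiense STIB900. Single daily doses given for four days, intraperitoneally or orally. Mice surviving 60 days post-infection without parasitaemia relapse counted as cured; result reported as cured/infected out of 4 mice per group, with mean survival in days.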

[6] = system: Trypanosoma brucei rhodesiense; experiment: Antitrypanosomal activity against Trypanosoma brucei rhodesiense STIB900 infected in NMRI mouse assessed as mean survival days at 25 mg/kg, po administered for 4 days; type: functional
Outline: (§2)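 Female NMRI mice, acute infection model with T. b. rhodesiense STIB900. Compound given as a single daily dose for four days, intraperitoneally or orally. Cure means survival to 60 days post-infection without parasitaemia relapse. Mean survival recorded in days.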

Leishmania donovani = experiment: Antileishmanial activity against amastigotes of Leishmania donovani MHOM/SD/62/IS-CL2D; type: functional, organism-based
Outline: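 Axenic amastigotes of L. donovani MHOM/SD/62/IS-CL2D; IC50 taken as the average of at least two determinations.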

[7] = system: Trypanosoma brucei rhodesiense; experiment: Antitrypanosomal activity against Trypanosoma brucei rhodesiense STIB900 infected in NMRI mouse assessed as mean survival days at 5 mg/kg, ip administered for 4 days; type: functional; details: route intraperitoneal; outline: as §2

SMILES	selectivity ratio [1]	IC50 (Plasmodium falciparum) [µM]	IC50 (L6) [µM]	IC50 [2] [µM]	selectivity ratio [3]	selectivity ratio [4]	Activity [5]	MSD [6] [days]	IC50 (Leishmania donovani) [µM]	MSD [7] [days]
N=C(N)c1cccc(COc2cccc([N+](=O)[O-])c2)c1	14	> 3.07	104	7.28	< 34					
COc1cc(/C(N)=N/O)cc(I)c1OCc1cccc(/C(N)=N/O)c1.Cl.Cl	< 1	> 9.45	32.1	38.7	< 3	< 1	inactive	20.5	> 94.5	
N=C(N)c1cccc(OCc2ccccc2)c1	17	> 3.81	156	9.32	< 41					
CO/N=C(\N)c1cccc(COc2ccc(/C(N)=N/OC)cc2I)c1.Cl.Cl	2	6.3	81	34.7	13	< 1	inactive	22.25	> 100	
N=C(N)c1cccc(COc2ccc(C(=N)N)cc2I)c1	1190	0.013	6.06	0.005	477	5			1.27	>31.25
N=C(N)c1ccc(OCc2ccccc2)cc1	69	> 3.56	127	1.84	< 36					
Cl.Cl.Cl.N/C(=N\O)c1cccc(COc2ccc(/C(N)=N/O)cc2Cl)c1	< 1	> 11.2	2.26	49.2	< 1	< 1		>39	> 100	
N=C(N)c1ccc(COc2ccc(C(=N)N)cc2Cl)cc1	147	0.006	3.2	0.022	552	1			2.89	>51
CO/N=C(\N)c1ccc(COc2ccc(/C(N)=N/OC)cc2)cc1.Cl.Cl		5.78	> 224	> 224		2	inactive	13.25	> 100	
N=C(N)c1cccc(COc2ccc(C(=N)N)cc2Br)c1	3410	0.052	15.7	0.005	302	8			1.86	>37.5
N=C(N)c1ccc(COc2ccc(C(=N)N)cc2I)cc1	312	0.006	5.3	0.017	898	3			1.94	>41.5
CO/N=C(\N)c1ccc(COc2ccc(/C(N)=N/OC)cc2Br)cc1.Cl.Cl	5	> 10.2	101	18.8	< 10	< 1		>32.5	> 100	
CO/N=C(\N)c1ccc(COc2c(OC)cc(/C(N)=N/OC)cc2OC)cc1.Cl.Cl	> 1	> 10.6	> 190	129		> 2	inactive	11.75	100	
Cl.Cl.Cl.Cl.N/C(=N\O)c1cccc(COc2c(Cl)cc(/C(N)=N/O)cc2Cl)c1	< 1	11.5	14.4	26.4	1	< 1		>53.25	> 100	
CO/N=C(\N)c1cccc(COc2c(Br)cc(/C(N)=N/OC)cc2OC)c1.Cl.Cl	< 1	3.35	70.5	81.5	21	< 1		>52.25	> 100	
CO/N=C(\N)c1ccc(COc2ccc(/C(N)=N/OC)cc2I)cc1.Cl.Cl	2	> 10.3	86.6	50.4	< 8		inactive	29.75		
N=C(N)c1cccc(OCc2cccc([N+](=O)[O-])c2)c1	164	> 3.16	78.9	0.481	< 25					
CO/N=C(\N)c1cccc(COc2c(OC)cc(/C(N)=N/OC)cc2OC)c1.Cl.Cl	> 1	> 10.4	> 188	109		< 2	inactive	15	> 100	
